Measurements pooled from the literature.
Protocols differ between the studies behind these lines.
Effect on: metabolic stability
Species: human
Sample: liver microsomes

c1ccc(-c2nc(N3CCc4cccnc4C3)c3ccccc3n2)nc1
microsomal CLint: 64 µL/min/mg

CCOC(=O)c1c(-c2cccc(Br)c2)[nH]c2cc(OC)c(F)cc2c1=O
microsomal CLint (19.8 µM, pH 7.4): < 4 µL/min/mg

Cc1cc(Nc2ccc(C(F)(F)F)cc2)n2nc(C(F)(F)F)nc2n1
microsomal CLint (1 µM, pH 7.4): < 6 µL/min/mg

C[C@@H](C(=O)NC1Cc2ccccc2C1)c1ccccc1
microsomal CLint (1 µM, 1 h): 105 µL/min/mg

Cc1cc(Nc2ccc(C(F)(F)F)cc2)n2nc(C(C)(F)F)nc2n1
microsomal CLint (1 µM, pH 7.4): < 6 µL/min/mg

Cc1cnnc(Nc2ccnc3ccc(-c4ccc(S(=O)(=O)N5CCOCC5)cc4)cc23)c1
microsomal CLint: 126 µL/min/mg

Fc1ccc(Nc2c(Cn3cccn3)nc3ccccn23)cc1
microsomal CLint (3 µM, pH 7.4): 45 µL/min/mg

Cc1cc(Nc2ccc(S(F)(F)(F)(F)F)cc2)n2nc(C(F)(F)F)nc2n1
microsomal CLint (1 µM, pH 7.4): < 6 µL/min/mg

Clc1cccc(-c2c(-c3ccccn3)nc3n2CCC3)c1
microsomal CLint (3 µM, pH 7.4): 140 µL/min/mg

c1ccc(CN2CCN(c3nc(-c4ccccn4)nc4ccccc34)CC2)cc1
microsomal CLint: 136 µL/min/mg

CCOCCOc1ccnc2ccc(-c3ccc(S(=O)(=O)N4CCOCC4)cc3)cc12
microsomal CLint: > 300 µL/min/mg

CC(C)(C)[Si](C)(C)OCCCN(c1ccc(F)cc1)c1c(-c2ccccn2)nc2ccccn12
microsomal CLint (3 µM, pH 7.4): > 300 µL/min/mg

Cc1cc(NC(=O)Nc2ccc3c(c2)OC(F)(F)O3)cc(C(F)(F)F)n1
microsomal CLint: < 7 µL/min/mg

COc1ccc(-c2c(C)[nH]c3cc(OC)c(Cl)cc3c2=O)cc1
microsomal CLint (1 µM): < 7 µL/min/mg

c1ccc(-c2nc3n(c2-c2ccncc2)CCC3)nc1
microsomal CLint (3 µM, pH 7.4): 26 µL/min/mg

COc1cc2[nH]c(C)c(-c3ccc(O)cc3)c(=O)c2cc1Cl
microsomal CLint (1 µM): < 7 µL/min/mg

Cc1nnc(Nc2ccnc3ccc(-c4ccc(S(=O)(=O)N5CCOCC5)cc4)cc23)nc1C
microsomal CLint: 114 µL/min/mg

O=C(N[C@H](Cc1ccccc1)C(=O)Nc1ccccc1N1CCS(=O)(=O)CC1)c1ccccc1F
microsomal CLint (2 µM, 40 min, pH 7.4): 1110 µL/min/mg

C[C@H](C(=O)N[C@@H]1COc2ccccc2[C@H]1S(C)(=O)=O)c1ccc(F)cc1
microsomal CLint (1 µM): 2 µL/min/mg

COc1ccc2nc(-c3cc(N(C)C)ccn3)c(Nc3ccc(F)cc3)n2c1
microsomal CLint (3 µM, pH 7.4): 120 µL/min/mg

COc1cc2[nH]c(C)c(-c3ccc(OC(C)C)cc3)c(=O)c2cc1Cl
microsomal CLint (1 µM): 8 µL/min/mg

Fc1ccc(N(CC2CC2)c2c(-c3ccccn3)nc3ccccn23)cc1
microsomal CLint (3 µM, pH 7.4): 110 µL/min/mg

COc1cc2[nH]c(C)c(-c3cccc(CO)c3)c(=O)c2cc1Cl
microsomal CLint (1 µM): < 7 µL/min/mg

C[C@H](N)c1cc(Cl)ccc1Cn1c(=S)[nH]c(=O)c2[nH]ccc21
microsomal CLint: < 3 µL/min/mg

CCn1nccc1Nc1ccnc2ccc(-c3ccc(S(=O)(=O)N4CCOCC4)cc3)cc12
microsomal CLint: 134 µL/min/mg

O=C(Nc1ccc2c(c1)B(O)OC2)Nc1ccc(F)c(C(F)(F)F)c1
microsomal CLint: 13 µL/min/mg

COc1cc2[nH]c(C)c(-c3ccc(N4CCN(C)CC4)nc3)c(=O)c2cc1Cl
microsomal CLint (1 µM): 34 µL/min/mg

O=S(=O)(c1ccc(-c2ccc3nccc(Nc4ncc(Cl)cn4)c3c2)cc1)N1CCOCC1
microsomal CLint: 113 µL/min/mg

COc1cc2[nH]c(C)c(-c3ccc(CO)cc3)c(=O)c2cc1Cl
microsomal CLint (1 µM): < 7 µL/min/mg

Cc1cccnc1CNc1nc(-c2ccccn2)nc2ccccc12
microsomal CLint: 64 µL/min/mg

C=CCn1c(=O)c2cnc(Nc3ccc(N4CCN(C)CC4)cc3)nc2n1-c1cccc(C(C)(C)O)n1
microsomal CLint: 17 µL/min/mg

COc1ccc(Nc2ccnc3ccc(-c4ccc(S(=O)(=O)N5CCOCC5)cc4)cc23)cc1Cl
microsomal CLint: 102 µL/min/mg

Cc1cc(Nc2ccc(C(F)(F)F)cc2)c2ccccc2n1
microsomal CLint: 4.8 µL/min/mg

COc1cc2[nH]c(C)c(-c3ccc(C)cc3)c(=O)c2cc1Cl
microsomal CLint (1 µM): 21 µL/min/mg

c1ccc(-c2nc3n(c2-c2cccnc2)CCC3)nc1
microsomal CLint (3 µM, pH 7.4): 24 µL/min/mg

c1ccc(-c2nc(N3CCOCC3)c3ccccc3n2)nc1
microsomal CLint: 58 µL/min/mg

Cc1cc(Nc2ccnc3ccc(-c4ccc(S(=O)(=O)N5CCOCC5)cc4)cc23)sn1
microsomal CLint: 115 µL/min/mg

c1ccc(-c2nc(N3CCCC(c4ccccn4)C3)c3ccccc3n2)nc1 (centres unmarked)
microsomal CLint: 113 µL/min/mg

Fc1ccc(Nc2c(-c3ccccn3)nc3ccccn23)c(F)c1
microsomal CLint (3 µM, pH 7.4): 96 µL/min/mg

Cc1cccc(CNc2nc(-c3ccccn3)nc3ccccc23)n1
microsomal CLint: 63 µL/min/mg

COc1ccc(Nc2ccnc3ccc(-c4ccc(S(=O)(=O)N5CCOCC5)cc4)cc23)cc1C
microsomal CLint: 131 µL/min/mg

O=C(C1CCSCC1)N1CC(=O)N2CCc3ccccc3[C@@H]2C1
microsomal CLint (0.1 µM, pH 7.4): 28 µL/min/mg

COc1cc2[nH]c(C)c(-c3ccc(F)cc3)c(=O)c2cc1Cl
microsomal CLint (1 µM): 31 µL/min/mg

Fc1ccccc1-c1nc(N2CCC(c3ccccn3)C2)c2ccccc2n1 (centres unmarked)
microsomal CLint: 186 µL/min/mg

CCOC(=O)c1c(-c2cccc(Cl)c2)[nH]c2cc(OC)c(F)cc2c1=O
microsomal CLint (19.8 µM, pH 7.4): < 4 µL/min/mg

Cn1cc(-c2nc(N3CCC(c4ccccn4)C3)c3ccccc3n2)cn1 (centres unmarked)
microsomal CLint: 118 µL/min/mg

CN(C)C(=N)N=C(N)N
microsomal CLint: 1.5 µL/min/mg
